Experimental data from article PMC11184607 (ACS Pharmacology & Translational Science, 2024).
Bridge positions count the residues as written; N and C are the ends. Square brackets hold non-standard residues; d marks the D form. Peptide text beside a SMILES is read from it. * marks the point of attachment. NMeTrp(1-(4-Br-benzyl)) = CN[C@@H](Cc1cn(Cc2ccc(Br)cc2)c2ccccc12)C(=O)O; Butanoyl(2R-oxy,4-CN) = N#CCC[C@@H](O)C(=O)O; Abu(4,4,4-F3) = N[C@@H](CC(F)(F)F)C(=O)O; dNMeaIle = CC[C@H](C)[C@@H](NC)C(=O)O; NMe2Val = CC(C)[C@@H](C(=O)*)N(C)C; NMeI = CC[C@H](C)[C@H](NC)C(=O)O; NMeT = CN[C@H](C(=O)O)[C@@H](C)O; NMeL = CN[C@@H](CC(C)C)C(=O)O; Hiv = CC(C)[C@H](O)C(=O)O; NMeS = CN[C@@H](CO)C(=O)O; NMeA = CN[C@@H](C)C(=O)O; dNMeA = CN[C@H](C)C(=O)O

Key:
SPs of Sec61 substrates = conditions: read-out: IC50, SPs of other (insensitive) Sec61 substrates; cited from earlier work
Hsp70 = assay: Immunoblot of Hsp70 in U87-MG cells; type: cell-based, human; conditions: 1 30 nM, 2 1 μM, 24 h
Summary of the method: (§1)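 U87-MG cells in MEM with 10% FBS are exposed 24 h to test compound (30 nM or 1 μM) or 0.1% DMSO. Protein-matched lysates (BCA) are run on SDS-PAGE, transferred to PVDF and detected with HRP secondary. Signals are normalized to α-tubulin and expressed relative to control. Three independent experiments; one-way ANOVA then t-test.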

Hsp90 = assay: Immunoblot of Hsp90 in U87-MG cells; type: cell-based, human; conditions: 1 30 nM, 2 1 μM, 24 h
Summary of the method: as §1

BiP = assay: Immunoblot of BiP expression; type: cell-based, human; conditions: for BiP expression: HUVECs and U87-MG cells, 1 μM, 24 h
SF-295 GBM cells = assay: Cell viability; type: cell-based, human; conditions: 72 h
Summary of the method: (§2)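 Cells are grown at 37 °C in 5% CO2. U87-MG and U251 are in MEM with 10% FBS, SF-268 in DMEM with 10% FBS, and SF-295 in RPMI 1640 with 10% FBS. HUVECs are pooled donors. Exposure is to the test compound (0.1 nM–1 μM) or 0.1% DMSO for 72 h. Viability is read by ATP luminescence as % of vehicle, n = 3 wells. […] comes from a logistic nonlinear fit over three independent comparisons.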

[1] = test system: human cytokines and chemokines in the SF-268 secretome; assay: Secretome profiling of human cytokines/chemokines in SF-268 conditioned medium; type: cell-based; conditions: SF-268, 1 μM, medium collected 24 h after removal, relative to vehicle
Summary of the method: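 SF-268 cells are seeded in 96-well plates; next day they get complete medium with test compound (1 μM) or 0.1% DMSO for 24 h. Medium is then replaced by serum-free medium for a further 24 h. Conditioned medium is concentrated by centrifugation (75 min, 4000g), flash-frozen and run on a 48-plex multiplex laser-bead cytokine/chemokine immunoassay. 43 analytes are quantified (five below detection dropped); data are % of vehicle.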

[2] = test system: WT and mutant (R66I) Sec61α HCT116 colon cancer cells; assay: Viability of WT versus Sec61α R66I mutant HCT116 cells; type: cell-based, human; conditions: for Effect of Sec61α R66I mutation on cytotoxic response relative to WT HCT116 cells: 72 h and 6 days (3 + 3 day exposure)
VCAM1 [3] = assay: Immunoblot of TNFα-stimulated VCAM1 in SF-295 cells; type: cell-based, human; conditions: for Efficacy in suppressing TNFα-stimulated VCAM1 expression: 1 µM, 24 h; for IC50: read-out: IC50, VCAM1 expression, TNFα 10 ng/mL, 24 h
Summary of the method: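 SF-295 cells (RPMI 1640, 10% FBS) are cotreated 24 h with increasing concentrations of test compound plus TNFα 10 ng/mL. Controls are 0.1% DMSO-treated and untreated cells. VCAM1 and ICAM1 are immunoblotted after SDS-PAGE and PVDF transfer. Signals are normalized to a loading control. Concentration–response is fit to a logistic equation by nonlinear regression.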

[4] = test system: patient-derived GSCs (M120, MGG6, M76, GBM8, and 157); type: cell-based, human; conditions: read-out: EC50 values, five GSC lines (M120, MGG6, M76, GBM8, 157); 72 h
VEGF-A = VEGF-A in cell culture medium by ELISA; type: cell-based, human; conditions: 1 µM, sustained 24 h after removal
[5] = test system: HEK293FRT cells expressing WT or mutant (R66I) Sec61α; assay: Viability of WT versus Sec61α R66I mutant HEK293 cells; type: cell-based, human; conditions: 72 h or 3 + 3 day exposure
Summary of the method: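 HEK293FRT cells carrying Sec61α R66I, with wild-type comparators, are grown in DMEM with 10% FBS, 6 mM L-glutamine and 1 mM pyruvate. They are exposed to increasing test compound concentrations or 0.1% DMSO for 72 h, or 3 + 3 days to avoid nutrient deprivation. ATP viability is read as % of vehicle, n = 3 wells. Logistic nonlinear fit; ≥3 independent experiments.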

VCAM1 [6] = assay: Immunoblot of VCAM1 transiently expressed in HEK293 cells; type: cell-based, human; conditions: 1 µM, 24 h
U87-MG GBM cells = assay: Cell viability; type: cell-based, human; conditions: 72 h
Summary of the method: as §2

[7] = molecular target: Gaussia luciferase (GLuc); assay: Gaussia luciferase; type: cell-based, human; conditions: 18 h; for Functional inhibition of GLuc secretion: relative to 1–3 or AprA
Summary of the method: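 U87-MG cells stably express GLuc after lentiviral transduction. Cells are seeded at 3000/well, allowed to adhere overnight, then given test compound or 0.1% DMSO for 18 h. Conditioned medium is read for luminescence with 1.2 μM final coelenterazine (3 s wait, 0.5 s integration). Adherent-cell ATP viability is read at the same time. Data are % of vehicle; IC50 comes from a logistic nonlinear fit; n ≥3 independent experiments.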

cancer cell lines = conditions: cited from earlier work
calreticulin (CALR) = assay: Immunoblot of calreticulin expression in U87-MG cells; type: cell-based, human; conditions: 1 μM, 24 h
Summary of the method: as §1

[8] = test system: UPR markers (BiP, CHOP, sXBP1, GADD34, IRE1) mRNA; assay: qPCR of ER stress; type: cell-based, human; conditions: 300 nM, 24 h
Summary of the method: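 GSC neurospheres (MGG6, 83, M76, GBM8) are treated 24 h with test compound 80 nM, thapsigargin 300 nM, both together, or 0.1% DMSO. BiP, CHOP, sXBP1, GADD34 and IRE1 mRNA are measured by qPCR normalized to GAPDH and expressed as fold-change versus vehicle.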

CC(C)C[C@@H]1NC(=O)[C@H](Cc2cn(Cc3ccc(Br)cc3)c3ccccc23)N(C)C(=O)[C@H](CC(F)(F)F)NC(=O)[C@H](CC(C)C)N(C)C(=O)[C@H](CC(F)(F)F)NC(=O)[C@@H](CCC#N)OC(=O)[C@H](C)N(C)C1=O [KZR-8445] (cyclo(L[NMeA][Butanoyl(2R-oxy,4-CN)][Abu(4,4,4-F3)][NMeL][Abu(4,4,4-F3)][NMeTrp(1-(4-Br-benzyl))]))
IC50 (SPs of Sec61 substrates): > 25 µM

CC[C@H](C)[C@H]1C(=O)N[C@@H](C)C(=O)N(C)[C@@H](CC(C)C)C(=O)N[C@@H](Cc2ccc(OC)cc2)C(=O)N(C)[C@H](C)C(=O)O[C@H](C)[C@H](N(C)C(=O)[C@H](CC(C)C)N(C)C(=O)[C@H](COC)N(C)C(=O)[C@@H](OC(=O)[C@H](C(C)C)N(C)C)C(C)C)C(=O)N(C)[C@@H](COC)C(=O)N1C [compound 2, [L-Hiv^2]-CbA] (NMe2Val-[Hiv][NMeS](Me)[NMeL][NMeT][NMeS](Me)[NMeI]A[NMeL]Y(Me)[dNMeA]; ester 4-C)
Hsp70 expression (Hsp70): upregulation | Hsp90 expression (Hsp90): upregulation | BiP expression, GSC line 83 (BiP; 1 250 nM and 500 nM, 2 3 µM, 72 h): decrease | BiP expression (BiP): suppressed | Fold less sensitive than 1, SF-295 cells (SF-295 GBM cells): 5 fold | Number of the 43 secreted proteins whose expression was decreased by <50% [1]: 24 | Effect of Sec61α R66I mutation on cytotoxic response relative to WT HCT116 cells [2]: decrease in cytotoxic efficacy | Fold greater sensitivity of VCAM1 to 2 than to 3 (VCAM1 [3]): approximately 7 fold | Efficacy in suppressing TNFα-stimulated VCAM1 expression (VCAM1 [3]): fully efficacious | IC50 (VCAM1 [3]): 88 nM | EC50 [4]: < 3 µM | Inhibition of VEGF-A at 24 h (VEGF-A): statistically significant inhibition | Response of mutant Sec61(R66I) HEK293 cells relative to WT [5]: patterns of resistance | Level of VCAM1 transiently expressed in HEK293 cells (VCAM1 [6]): statistically significant decreases | Fold less potent than 1, U87-MG cells (U87-MG GBM cells): approximately 13 fold

CC[C@H](C)[C@H]1C(=O)N[C@@H](C)C(=O)N(C)[C@@H](CC(C)C)C(=O)N[C@@H](Cc2ccc(OC)cc2)C(=O)N(C)[C@@H](C)C(=O)O[C@H](C)[C@H](N(C)C(=O)[C@H](CC(C)C)N(C)C(=O)[C@H](COC)N(C)C(=O)[C@@H](OC(=O)[C@H](C(C)C)N(C)C)C(C)C)C(=O)N(C)[C@@H](COC)C(=O)N1C [compound 3, [L-Hiv^2, L-MeAla^11]-CbA] (NMe2Val-[Hiv][NMeS](Me)[NMeL][NMeT][NMeS](Me)[NMeI]A[NMeL]Y(Me)[NMeA]; ester 4-C)
IC50 ([7]; read-out: IC50, inhibition of GLuc secretion, U87-MG cells expressing GLuc, conditioned medium): < 20 nM | Cytotoxic efficacy range (cancer cell lines): micromolar range | CALR expression (calreticulin (CALR)): less sensitive | BiP expression (BiP): no statistically significant change | Number of the 43 secreted proteins whose expression was decreased by <50% [1]: 18 | Cell viability of HCT116 cells at 72 h ([2]; 72 h, 0.3 nM–3 μM): no change in the cell viability | Response of R66I mutant HCT116 cells at the extended end point ([2]; 6 days (3 + 3 day exposure)): pattern of resistance | Efficacy in suppressing TNFα-stimulated VCAM1 expression (VCAM1 [3]): partially effective | IC50 (VCAM1 [3]): 620 nM | EC50 [4]: < 6 µM | Inhibition of VEGF-A at 24 h (VEGF-A): statistically significant inhibition | Response of mutant Sec61(R66I) HEK293 cells relative to WT [5]: patterns of resistance | Level of VCAM1 transiently expressed in HEK293 cells (VCAM1 [6]): statistically significant decreases

CC[C@H](C)[C@@H]1C(=O)N[C@@H](C)C(=O)N(C)[C@@H](CC(C)C)C(=O)N[C@@H](Cc2ccc(OC)cc2)C(=O)N(C)[C@H](C)C(=O)O[C@H](C)[C@H](N(C)C(=O)[C@H](CC(C)C)N(C)C(=O)[C@H](COC)N(C)C(=O)[C@@H](OC(=O)[C@H](C(C)C)N(C)C)C(C)C)C(=O)N(C)[C@@H](COC)C(=O)N1C [compound 4, [L-Hiv^2, D-allo-Ile^7]-CbA] (NMe2Val-[Hiv][NMeS](Me)[NMeL][NMeT][NMeS](Me)[dNMeaIle]A[NMeL]Y(Me)[dNMeA]; ester 4-C)
Functional inhibition of GLuc secretion [7]: loss of functional efficacy

CC[C@H](C)[C@@H]1C(=O)N[C@@H](C)C(=O)N(C)[C@@H](CC(C)C)C(=O)N[C@@H](Cc2ccc(OC)cc2)C(=O)N(C)[C@@H](C)C(=O)O[C@H](C)[C@H](N(C)C(=O)[C@H](CC(C)C)N(C)C(=O)[C@H](COC)N(C)C(=O)[C@@H](OC(=O)[C@H](C(C)C)N(C)C)C(C)C)C(=O)N(C)[C@@H](COC)C(=O)N1C [compound 5, [L-Hiv^2, D-allo-Ile^7, L-MeAla^11]-CbA] (NMe2Val-[Hiv][NMeS](Me)[NMeL][NMeT][NMeS](Me)[dNMeaIle]A[NMeL]Y(Me)[NMeA]; ester 4-C)
Functional inhibition of GLuc secretion [7]: loss of functional efficacy

C[C@@]12OC(=O)[C@]1([C@@H](O)[C@@H]1C=CCCC1)NC(=O)[C@@H]2CCCl [marizomib, reference compound]
Effect of Sec61α R66I mutation on cytotoxic response relative to WT HCT116 cells [2]: did not change the cytotoxic efficacy | Response of mutant Sec61(R66I) HEK293 cells relative to WT [5]: highly sensitive

C/C=C(/C)C(=O)O[C@H]1C(C)=C2[C@H]([C@@H]1OC(=O)CCCCCCC)[C@@](C)(OC(C)=O)C[C@H](OC(=O)CCC)[C@@]1(O)[C@H]2OC(=O)[C@@]1(C)O [thapsigargin, reference compound]
BiP, CHOP, sXBP1, GADD34 and IRE1 mRNA expression in GSCs [8]: marked upregulation
